Data as given in ChEMBL document CHEMBL4257556, “Novel 1,3,4-thiadiazole-chalcone hybrids containing catechol moiety: synthesis, antioxidant activity, cytotoxicity and DNA interaction studies” (Medchemcomm, 2018).
One block for each compound: values may come before it. Activity calls are given as the source filed them. No cut-off for these calls is given here.

What was measured:
HeLa [1] = assay: Downregulation of miR-155 expression in human HeLa cells at 10 uM after 24 hrs by RT-qPCR method; assay type: functional, cell-based
HeLa [2] = assay: Downregulation of miR-133b expression in human HeLa cells at 10 uM after 24 hrs by RT-qPCR method; assay type: functional, cell-based
[3] = Antioxidant activity assessed as DPPH free radical scavenging activity after 30 mins; assay type: functional
Procedure, shortened: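 DPPH (0.05 mM in methanol) mixed with equal volume of compound (DMSO solution diluted in methanol), kept in dark at room temperature 30 min; absorbance at 517 nm, methanol control, ascorbic acid positive control. IC50 = concentration giving 50% of maximum scavenging; mean ± SD of independent triplicate experiments.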

Calf thymus DNA [4] = assay: Binding affinity to calf thymus DNA after 90 mins by spectroscopic titration method; assay type: nucleic-acid assay; conditions: Bos taurus
Procedure, shortened: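 Compound fixed at 40 μM titrated with CT-DNA (2.2–13 × 10–5 M) in 40 mM bicarbonate pH 8.4 after 90 min at 37 °C; absorbance at 259 nm per DNA level. Kb from slope/intercept ratio of [DNA]/(εa–εf) versus [DNA] plot; triplicate assays.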

Calf thymus DNA [5] = assay: Displacement of Hoechst 33258 from calf thymus DNA assessed as quenching constant by fluorescence spectrophotometric analysis; assay type: nucleic-acid assay; conditions: Bos taurus
Procedure, shortened: (§1)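 CT-DNA 100 μM (per phosphate) in 40 mM bicarbonate pH 8.4 pretreated 20 min with Hoechst 33258 (28 μM final), then compound added stepwise. Excitation 350 nm, emission 390–550 nm, read at 444 nm, 10 nm slits; H–DNA as control. Quenching constant K by Stern–Volmer, I0/I versus r = [compound]/[DNA]; triplicate.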

MRC5 [6] = assay: Induction of DNA damage in human MRC5 cells assessed as formation of DNA breaks at 25 uM after 24 hrs by comet assay relative to control; assay type: functional
Procedure, shortened: (§2)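 MRC-5 cells exposed 24 h to 3.125–25 μM compound; DNA damage scored as % tail DNA (tail intensity) by comet assay. PBS negative control; H2O2 50 μM 5 min in-gel positive control. Triplicate, repeated twice; mean ± SD.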

HeLa [7] = assay: Upregulation of MMP9 gene expression in human HeLa cells at 10 uM after 24 hrs by RT-qPCR method; assay type: functional, cell-based
HeLa [8] = assay: Cell cycle arrest in human HeLa cells assessed as accumulation at sub-G1 phase at IC50 and 2 times IC50 after 24 hrs by propidium iodide staining-based flow cytometric method; assay type: functional
Procedure, shortened: (§3)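 HeLa cells treated 24 h at IC50 or 2×IC50 (from 72 h assay), fixed in 70% ethanol, stored at –20 °C ≥1 week, RNase A 30 min 37 °C, propidium iodide stained; flow cytometry, 10 000 gated events. Mean ± SD of three independent experiments; one-way ANOVA with Dunnett's post-test, p < 0.05.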

DNA [9] = assay: Induction of Escherichia coli pUC19 DNA cleavage after 90 mins by agarose gel electrophoresis method; assay type: nucleic-acid assay
Procedure, shortened: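 Plasmid pUC19 (from E. coli XL1 blue; 460 ng, 12 nM) incubated with compound (0.05–0.4 mM; from 2 mM DMSO stock) in 20 μL 40 mM bicarbonate pH 8.4 at 37 °C for 90 min; 1% agarose gel in TAE at 80 V, ethidium bromide staining, UV at 312 nm; supercoiled/nicked/linear forms scored.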

HeLa [10] = assay: Downregulation of MMP2 gene expression in human HeLa cells at 10 uM after 24 hrs by RT-qPCR method; assay type: functional, cell-based
EA.hy 926 = assay: Antiangiogenic activity in human EAhy926 cells assessed as inhibition of tubular structures formation at IC20 after 20 hrs by inverted phase-contrast microscopic method; assay type: functional, cell-based
HeLa [11] = assay: Cytotoxicity against human HeLa cells assessed as decrease in cell survival after 72 hrs by MTT assay; assay type: functional, cell-based
Procedure, shortened: (§4)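 HeLa (2000/well), A549 and MRC-5 (5000/well) seeded 20 h before treatment; HL-60 (7000/well) 2 h before. Five concentrations (6.25–100 μM or 3.125–50 μM) from 5 mM DMSO stocks, final DMSO ≤1%, 72 h; survival by MTT. Cisplatin positive control; three independent experiments in triplicate.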

HeLa [12] = assay: Cell cycle arrest in human HeLa cells assessed as accumulation at sub-G1 phase at 2 times IC50 after 24 hrs in presence of caspase-9 inhibitor Z-LEHD-FMK by propidium iodide-staining based flow cytometric method; assay type: functional
Procedure, shortened: (§5)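 HeLa cells pretreated 2 h with 40 μM peptide caspase inhibitor (Z-DEVD-FMK caspase-3, Z-IETD-FMK caspase-8 or Z-LEHD-FMK caspase-9), then exposed to 2×IC50 compound; subG1 fraction by propidium iodide flow cytometry, compared with samples lacking inhibitor.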

MRC5 [13] = assay: Induction of DNA damage in human MRC5 cells assessed as formation of DNA breaks after 24 hrs by comet assay; assay type: functional, cell-based; procedure, shortened: as §2
Calf thymus DNA [14] = assay: Displacement of Hoechst 33258 from calf thymus DNA assessed as fluorescence intensity of compound-DNA complex at 22 uM by fluorescence spectrophotometric analysis relative to control; assay type: nucleic-acid assay; conditions: Bos taurus; procedure, shortened: as §1
MRC5 [15] = assay: Cytotoxicity against human MRC5 cells assessed as decrease in cell survival after 72 hrs by MTT assay; assay type: cell-based; conditions: MRC5, 72 h; procedure, shortened: as §4
HeLa [16] = assay: Downregulation of VEGFA gene expression in human HeLa cells at 10 uM after 24 hrs by RT-qPCR method; assay type: functional, cell-based
A549 = assay: Cytotoxicity against human A549 cells assessed as decrease in cell survival after 72 hrs by MTT assay; assay type: functional, cell-based; conditions: A549, 72 h; procedure, shortened: as §4
Calf thymus DNA [17] = assay: Binding affinity to calf thymus DNA assessed as hypochromism at 10 to 20 uM after 90 mins by UV/visible spectrophotometric analysis; assay type: nucleic-acid assay; conditions: Bos taurus
Procedure, shortened: (§6)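 CT-DNA stock in 10 mM Tris-HCl pH 7.9 (A260/A280 1.89–2.01; concentration from ε260 6600 M–1 cm–1). Compound (10, 20 or 40 μM) plus CT-DNA (95 μM) in 40 mM bicarbonate pH 8.4, 37 °C 90 min; spectra 200–800 nm. Hyper/hypochromism at 259 nm from bound versus summed free compound and DNA extinction; triplicate.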

Calf thymus DNA [18] = assay: Binding affinity to calf thymus DNA at 10 to 40 uM after 90 mins by UV/visible spectrophotometric analysis; assay type: nucleic-acid assay; conditions: Bos taurus; procedure, shortened: as §6
HeLa [19] = assay: Cell cycle arrest in human HeLa cells assessed as accumulation at G2/M phase at 2 times IC50 after 24 hrs by propidium iodide staining-based flow cytometric method; assay type: functional; procedure, shortened: as §3
HeLa [20] = assay: Downregulation of miR-21 expression in human HeLa cells at 10 uM after 24 hrs by RT-qPCR method; assay type: functional, cell-based
HeLa [21] = assay: Prooxidant activity in human HeLa cells assessed as increase in H2O2-induced reactive oxygen species at 10 uM preincubated for 24 hrs followed by H2O2 addition and measured after 30 mins by dichlorofluorescein dye-based flow cytometric method; assay type: functional, cell-based
Procedure, shortened: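 HeLa cells pretreated 24 h with 10 μM compound, washed, loaded with 30 μM DCFH-DA in PBS 45 min at 37 °C. One portion read directly (endogenous ROS); other portion exposed to 10 mM H2O2 30 min at 37 °C. DCF green fluorescence by flow cytometry, 20 000 events per sample; mean ± SD of two independent experiments.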

HeLa [22] = assay: Cell cycle arrest in human HeLa cells assessed as accumulation at sub-G1 phase at 2 times IC50 after 24 hrs in presence of caspase-8 inhibitor Z-IETD-FMK by propidium iodide-staining based flow cytometric method; assay type: functional; procedure, shortened: as §5
DNA [23] = assay: Reversal of Fe2+-induced Escherichia coli pUC19 DNA cleavage at 1:2 compound to Fe2+ mole ratio after 90 mins by agarose gel electrophoresis method; assay type: functional
Procedure, shortened: (§7)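 Compound (4 μL of 2 mM) preincubated with FeSO4 (1 or 2 μL of 8 mM; compound:Fe 1:1 or 1:2) in bicarbonate buffer 60 min at 37 °C, then pUC19 added for another 90 min; products resolved on 1% agarose gel, ethidium bromide stained.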

HeLa [24] = assay: Downregulation of TIMP3 gene expression in human HeLa cells at 10 uM after 24 hrs by RT-qPCR method; assay type: functional, cell-based
DNA [25] = assay: Reversal of Fe2+-induced Escherichia coli pUC19 DNA cleavage at 1:1 compound to Fe2+ mole ratio after 90 mins by agarose gel electrophoresis method; assay type: functional; procedure, shortened: as §7
HL-60 = assay: Cytotoxicity against human HL60 cells assessed as decrease in cell survival after 72 hrs by MTT assay; assay type: functional, cell-based; conditions: HL-60, 72 h; procedure, shortened: as §4
HeLa [26] = assay: Upregulation of miR-206 expression in human HeLa cells at 10 uM after 24 hrs by RT-qPCR method; assay type: functional, cell-based
HeLa [27] = assay: Cell cycle arrest in human HeLa cells assessed as accumulation at sub-G1 phase at 2 times IC50 after 24 hrs in presence of caspase-3 inhibitor Z-DEVD-FMK by propidium iodide-staining based flow cytometric method; assay type: functional; procedure, shortened: as §5

- IC50 [3]: 10.3 µM
- Kb (Calf thymus DNA [4]): 0.71 ×10³ /M
- K (Calf thymus DNA [5]): 3.95
- Activity (DNA [9]): inactive
- Activity (Calf thymus DNA [14]): 55%
- Activity (Calf thymus DNA [17]): 2.4%
- Activity (Calf thymus DNA [18]): Active
SMILES: COc1cccc(C(=O)/C=C/c2ccc(C(=O)Nc3nnc(-c4ccc(O)c(O)c4)s3)cc2)c1
- Activity (HeLa [1]): Active
- Activity (HeLa [2]): Active
- Activity (MRC5 [6]): 20%
- Activity (HeLa [7]): Active
- Activity (HeLa [8]): Active
- Activity (HeLa [10]): Active
- inhibition (EA.hy 926): Active
- IC50 (HeLa [11]): 9.98 µM
- Activity (HeLa [12]): inactive
- Activity (MRC5 [13]): Dose-dependent effect
- IC50 (MRC5 [15]): 42.5 µM
- Activity (HeLa [16]): Active
- IC50 (A549): 92.1 µM
- Activity (HeLa [19]): Active
- Activity (HeLa [20]): inactive
- Activity (HeLa [21]): Active
- Activity (HeLa [22]): inactive
- Activity (DNA [23]): Active
- Activity (HeLa [24]): Active
- Activity (DNA [25]): Active
- IC50 (HL-60): 9.92 µM
- Activity (HeLa [26]): Active
- Activity (HeLa [27]): inactive

- IC50 [3]: 17.9 µM
SMILES: COc1ccc(C(=O)/C=C/c2ccc(C(=O)Nc3nnc(-c4ccc(O)c(O)c4)s3)cc2)cc1
- IC50 (HeLa [11]): 57.6 µM
- IC50 (MRC5 [15]): 81.3 µM
- IC50 (A549): 89.1 µM
- IC50 (HL-60): 16.4 µM

- IC50 [3]: 17.8 µM
SMILES: O=C(/C=C/c1ccc(C(=O)Nc2nnc(-c3ccc(O)c(O)c3)s2)cc1)c1ccc(F)cc1
- IC50 (HeLa [11]): 17.8 µM
- IC50 (MRC5 [15]): 45.8 µM
- IC50 (A549): 89.3 µM
- IC50 (HL-60): 10.6 µM

- IC50 [3]: 9.76 µM
SMILES: COc1ccccc1C(=O)C=Cc1ccc(C(=O)Nc2nnc(-c3ccc(O)c(O)c3)s2)cc1
- IC50 (HeLa [11]): 10.2 µM
- IC50 (MRC5 [15]): 48 µM
- IC50 (A549): 50.2 µM
- IC50 (HL-60): 12 µM

- IC50 [3]: 18 µM
SMILES: O=C(/C=C/c1ccc(C(=O)Nc2nnc(-c3ccc(O)c(O)c3)s2)cc1)c1ccc(Br)cc1
- IC50 (HeLa [11]): 40.2 µM
- IC50 (MRC5 [15]): 38.2 µM
- IC50 (A549): 87.7 µM
- IC50 (HL-60): 9.74 µM

- IC50 [3]: 11.8 µM
SMILES: Cc1ccc(C(=O)/C=C/c2ccc(C(=O)Nc3nnc(-c4ccc(O)c(O)c4)s3)cc2)cc1
- IC50 (HeLa [11]): 11.2 µM
- IC50 (MRC5 [15]): 33.7 µM
- IC50 (A549): 26.4 µM
- IC50 (HL-60): 8.44 µM
